Results from ChEMBL document CHEMBL1152541, “Staurosporine tethered peptide ligands that target cAMP-dependent protein kinase (PKA): optimization and selectivity profiling” (Bioorg Med Chem, 2009).
*1 amine or outer side, *2 acyl side, *3 side chain or, on linkers, in order; H or OH if unused. Where a SMILES comes first, the peptide text is derived from it. Bridges are numbered along the chain shown (N, C = ends). [ ]: non-standard residue; d: D form. The star is where a group is joined. Staurosporine = CO[C@@H]1[C@H](N(C)*)C[C@H]2O[C@]1(C)n1c3ccccc3c3c4c(c5c6ccccc6n2c5c31)C(=O)NC4; Suc = O=C(CCC(=O)[*:2])[*:1]; Dap = NC[C@H](N)C(=O)O; βAla = NCCC(=O)O

Experiments:
[1] = system: Tyrosine-protein kinase ABL1 (Homo sapiens), P00519 [E255K]; test: Binding affinity to human ABL1 E255K mutant at 500 nM by cell-based competition binding assay relative to control in presence of DTT
Procedure, shortened: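 Kinase binding profiling ran on a commercial (Ambit) competitive binding screen against a panel of 90 kinases. The screen used reducing conditions with 7.5 mM DTT. To withstand the DTT, the bivalent ligand was tested as its amide isostere, with the disulfide replaced. A staurosporine derivative carrying a 3 β-alanine linker was run as the reference compound.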

[2] = biological target: MAP kinase-activated protein kinase 2 (Homo sapiens) (UniProt P49137); test: Binding affinity to human MAPKAPK2 at 500 nM by cell-based competition binding assay relative to control in presence of DTT
Procedure, shortened: (§1)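 Competition binding screen (Ambit) across a panel of 90 kinases, scoring test ligand displacement of each kinase's binding relative to control. The screen ran under reducing conditions with 7.5 mM DTT.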

[3] = biological target: Serine/threonine-protein kinase pim-1 (Homo sapiens) (UniProt P11309); test: Binding affinity to human PIM1 at 500 nM by cell-based competition binding assay relative to control in presence of DTT
[4] = biological target: T1, Serine/threonine-protein kinase PLK4 (Homo sapiens) (UniProt O00444); test: Binding affinity to human PLK4 at 500 nM by cell-based competition binding assay relative to control in presence of DTT
T1 sequence (whole entry): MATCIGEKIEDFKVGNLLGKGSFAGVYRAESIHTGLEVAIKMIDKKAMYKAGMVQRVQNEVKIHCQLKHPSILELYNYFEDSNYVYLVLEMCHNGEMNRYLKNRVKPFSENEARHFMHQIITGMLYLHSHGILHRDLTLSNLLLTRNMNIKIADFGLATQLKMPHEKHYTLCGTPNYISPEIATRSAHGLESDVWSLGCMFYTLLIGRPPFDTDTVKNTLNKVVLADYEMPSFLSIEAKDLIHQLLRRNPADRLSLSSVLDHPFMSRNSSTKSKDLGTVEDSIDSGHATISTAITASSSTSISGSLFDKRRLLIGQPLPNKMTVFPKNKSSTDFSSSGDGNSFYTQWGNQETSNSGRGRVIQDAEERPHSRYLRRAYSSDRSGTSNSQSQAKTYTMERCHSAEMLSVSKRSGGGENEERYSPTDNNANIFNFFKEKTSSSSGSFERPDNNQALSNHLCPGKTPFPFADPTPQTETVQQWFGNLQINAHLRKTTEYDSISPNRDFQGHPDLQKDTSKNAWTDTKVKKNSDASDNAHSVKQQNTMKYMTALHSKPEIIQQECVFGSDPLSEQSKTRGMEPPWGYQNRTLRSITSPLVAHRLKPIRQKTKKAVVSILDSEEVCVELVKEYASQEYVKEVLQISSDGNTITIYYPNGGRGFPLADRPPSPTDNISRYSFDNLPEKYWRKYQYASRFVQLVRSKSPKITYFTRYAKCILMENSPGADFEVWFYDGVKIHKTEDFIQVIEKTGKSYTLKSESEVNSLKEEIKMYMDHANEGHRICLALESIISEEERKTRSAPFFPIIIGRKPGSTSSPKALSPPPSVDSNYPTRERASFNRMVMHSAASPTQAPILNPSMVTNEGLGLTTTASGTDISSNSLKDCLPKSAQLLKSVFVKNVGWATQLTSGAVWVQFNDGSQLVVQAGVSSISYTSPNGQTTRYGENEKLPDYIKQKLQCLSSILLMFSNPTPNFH

[5] = biological target: Cyclin-dependent kinase 9 (Homo sapiens) (UniProt P50750); test: Binding affinity to human CDK9 at 200 nM by cell-based competition binding assay relative to control in presence of DTT
Procedure, shortened: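 Commercial (Ambit) competitive kinase-binding panel of 90 kinases measured the binding profile. Run under reducing conditions of 7.5 mM DTT. Binding is expressed relative to control.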

[6] = biological target: T2, Serine/threonine-protein kinase STK11 (Homo sapiens) (UniProt Q15831); test: Binding affinity to human LKB1 at 50 nM by cell-based competition binding assay relative to control in presence of DTT; procedure, shortened: as §1
T2 sequence (whole entry): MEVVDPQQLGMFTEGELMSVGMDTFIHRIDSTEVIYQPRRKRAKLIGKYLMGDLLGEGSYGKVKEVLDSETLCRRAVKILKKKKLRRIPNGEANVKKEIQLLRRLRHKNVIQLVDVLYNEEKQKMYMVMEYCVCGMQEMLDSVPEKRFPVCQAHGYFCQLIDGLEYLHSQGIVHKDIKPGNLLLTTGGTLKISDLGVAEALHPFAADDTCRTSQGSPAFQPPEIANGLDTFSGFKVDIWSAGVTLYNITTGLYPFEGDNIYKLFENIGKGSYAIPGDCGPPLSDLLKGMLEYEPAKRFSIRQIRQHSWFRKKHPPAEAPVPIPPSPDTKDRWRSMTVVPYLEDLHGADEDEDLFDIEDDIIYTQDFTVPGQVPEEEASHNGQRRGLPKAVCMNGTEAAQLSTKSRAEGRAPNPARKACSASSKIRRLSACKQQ

[7] = biological target: T3, Aurora kinase A (Homo sapiens) (UniProt O14965); test: Binding affinity to human aurora kinase A at 50 nM by cell-based competition binding assay relative to control in presence of DTT
T3 sequence (whole entry): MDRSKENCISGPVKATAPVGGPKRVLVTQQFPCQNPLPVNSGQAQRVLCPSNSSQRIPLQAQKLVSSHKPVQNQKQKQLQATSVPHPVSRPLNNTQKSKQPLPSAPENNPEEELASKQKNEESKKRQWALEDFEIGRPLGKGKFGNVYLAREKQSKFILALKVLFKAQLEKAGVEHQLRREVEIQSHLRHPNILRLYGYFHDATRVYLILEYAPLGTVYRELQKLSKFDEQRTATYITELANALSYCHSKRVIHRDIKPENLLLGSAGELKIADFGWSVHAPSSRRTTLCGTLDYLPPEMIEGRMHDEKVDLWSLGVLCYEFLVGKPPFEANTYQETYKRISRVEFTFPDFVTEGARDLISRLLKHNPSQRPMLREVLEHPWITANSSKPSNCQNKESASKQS

## CO[C@@H]1[C@H](N(C)C(=O)CCC(=O)NCCC(=O)NCCC(=O)NCCC(N)=O)C[C@H]2O[C@]1(C)n1c3ccccc3c3c4c(c5c6ccccc6n2c5c31)C(=O)NC4
[1]
  Activity: 92%
[2]
  Activity: 100%
[3]
  Activity: 20%
[4]
  Activity: 3.6%

## CO[C@@H]1[C@H](N(C)C(=O)CCC(=O)NCCC(=O)NCCC(=O)NCCC(=O)NCCC(=O)NCCC(=O)NCCC(=O)NCCC(=O)N[C@H]2CSSC[C@@H](C(=O)NCC(N)=O)NC(=O)CNC(=O)[C@H](Cc3ccccc3)NC(=O)[C@H](C(C)C)NC(=O)[C@H](CCCNC(=N)N)NC(=O)[C@H](Cc3ccccc3)NC(=O)[C@H](C(C)C)NC2=O)C[C@H]2O[C@]1(C)n1c3ccccc3c3c4c(c5c6ccccc6n2c5c31)C(=O)NC4 ({Staurosporine-Suc-βAla-βAla-βAla-βAla-βAla-βAla-βAla}-CVFRVFGCG-NH2; disulfide 1-8)
[5]
  Activity: 100%

## CO[C@@H]1[C@H](N(C)C(=O)CCC(=O)NCCC(=O)NCCC(=O)NCCC(=O)NCCC(=O)NCCC(=O)NCCC(=O)NCCC(=O)N[C@H]2CNC(=O)C[C@@H](C(N)=O)NC(=O)CNC(=O)[C@H](Cc3ccccc3)NC(=O)[C@H](C(C)C)NC(=O)[C@H](CCCNC(=N)N)NC(=O)[C@H](Cc3ccccc3)NC(=O)[C@H](C(C)C)NC2=O)C[C@H]2O[C@]1(C)n1c3ccccc3c3c4c(c5c6ccccc6n2c5c31)C(=O)NC4 ({Staurosporine-Suc-βAla-βAla-βAla-βAla-βAla-βAla-βAla}-[Dap]VFRVFGD-NH2; lactam 1-8)
[6]
  Activity: 100%
[7]
  Activity: 63%
